# Laboratory results published in ChEMBL document CHEMBL2062523, “Synthesis and evaluation of the quorum sensing inhibitory effect of substituted triazolyldihydrofuranones” (Bioorg Med Chem, 2012).
# The source made the active and inactive calls. No cut-off for these calls is given here.
# How the values were obtained:
# [1] = molecular target: T1, Transcriptional activator protein LuxR (Aliivibrio fischeri) (UniProt P12746); experiment: Antagonist activity at Vibrio fischeri LuxR-mediated quorum sensing expressed in Escherichia coli JB523 assessed as inhibition of C6-HSL-induced GFP expression at 1 mM after 24 hrs by reporter gene assay; assay type: functional
# T1 sequence (whole entry): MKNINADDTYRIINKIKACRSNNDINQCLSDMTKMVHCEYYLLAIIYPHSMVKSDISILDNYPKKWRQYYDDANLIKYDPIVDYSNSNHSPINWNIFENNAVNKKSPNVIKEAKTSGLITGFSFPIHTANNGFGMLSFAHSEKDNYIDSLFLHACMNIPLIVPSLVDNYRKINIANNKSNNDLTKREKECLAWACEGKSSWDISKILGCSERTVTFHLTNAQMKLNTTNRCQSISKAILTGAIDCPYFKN
# Summary of the method: (§1)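 JB523 GFP biosensor in LB/0.4% NaCl at OD590 0.1 with tetracycline 100 µg/ml final; compounds co-added with C6-HSL (5 µM). Plates kept 24 h at 30 °C, then GFP read at 485/510 nm. Each compound tested in twelve wells, assay repeated at least three times.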
# Escherichia coli = experiment: Antibacterial activity against Escherichia coli JB523 after 20 hrs by broth microdilution assay; assay type: functional; details: JB523, 20 h
# Summary of the method: (§2)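 EUCAST broth microdilution in triplicate, inoculum about 5 × 10^5 CFU/ml. Incubated 20 h at 37 °C, then OD590 read. Compounds from 100 mM DMSO stocks, diluted in water.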
# Burkholderia cenocepacia [2] = experiment: Antibacterial activity against Burkholderia cenocepacia LMG16656 after 20 hrs by broth microdilution assay; assay type: functional; details: LMG16656, 20 h; summary of the method: as §2
# Pseudomonas aeruginosa [3] = experiment: Antibacterial activity against Pseudomonas aeruginosa PAO1 after 20 hrs by broth microdilution assay; assay type: functional; details: PAO1, 20 h; summary of the method: as §2
# Pseudomonas aeruginosa [4] = experiment: Antibacterial activity against Pseudomonas aeruginosa QSIS2 after 20 hrs by broth microdilution assay; assay type: functional; details: QSIS2, 20 h; summary of the method: as §2
# [5] = molecular target: T1, Transcriptional activator protein LuxR (Aliivibrio fischeri); experiment: (§3) Antagonist activity at Vibrio fischeri LuxR-mediated quorum sensing expressed in Escherichia coli JB523 assessed as inhibition of C6-HSL-induced GFP expression after 24 hrs by reporter gene assay; assay type: functional; summary of the method: as §1
# [6] = molecular target: T1, Transcriptional activator protein LuxR (Aliivibrio fischeri); experiment: Antagonist activity at Vibrio fischeri LuxR-mediated quorum sensing expressed in Escherichia coli JB523 assessed as inhibition of C6-HSL-induced GFP expression at 0.1 mM after 24 hrs by reporter gene assay; assay type: functional; summary of the method: as §1
# [7] = molecular target: T1, Transcriptional activator protein LuxR (Aliivibrio fischeri); experiment: Antagonist activity at Vibrio fischeri LuxR expressed in Escherichia coli JB523 assessed as inhibition of C6-HSL-induced GFP expression at 0.5 mM after 24 hrs by reporter gene assay; assay type: functional; summary of the method: as §1
# Pseudomonas aeruginosa [8] = experiment: Antagonist activity at Pseudomonas aeruginosa QSIS2 LasR-mediated quorum sensing co-expressing SacB1 assessed as inhibition of 3-oxo-C12-HSL-induced luminescence at 0.1 mM after 24 hrs by reporter gene assay; assay type: functional
# Pseudomonas aeruginosa [9] = experiment: Antagonist activity at Pseudomonas aeruginosa QSIS2 LasR-mediated quorum sensing co-expressing SacB1 assessed as inhibition of 3-oxo-C12-HSL-induced luminescence at 0.25 mM […] by reporter gene assay; assay type: functional
# Pseudomonas aeruginosa [10] = experiment: Antagonist activity at Pseudomonas aeruginosa QSIS2 LasR-mediated quorum sensing co-expressing SacB1 assessed as inhibition of 3-oxo-C12-HSL-induced luminescence at 0.5 mM after 24 hrs by reporter gene assay; assay type: functional
# [11] = molecular target: T1, Transcriptional activator protein LuxR (Aliivibrio fischeri); experiment: Agonist activity at Vibrio fischeri LuxR-mediated quorum sensing expressed in Escherichia coli JB523 assessed as GFP expression at 0.1 mM after 24 hrs by reporter gene assay; assay type: functional
# Summary of the method: (§4)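 E. coli JB523 (pJBA130, luxR-PluxI–GFP) overnight culture diluted to OD590 0.1 in LB with 0.4% NaCl, tetracycline 100 µg/ml final. Compounds 100–1000 µM added without signal; C6-HSL (5 µM) as positive control, water as negative. 24 h at 30 °C; GFP fluorescence ex 485/em 510 nm. Twelve wells per compound, ≥3 repeats.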
# [12] = molecular target: T1, Transcriptional activator protein LuxR (Aliivibrio fischeri); experiment: Agonist activity at Vibrio fischeri LuxR-mediated quorum sensing expressed in Escherichia coli JB523 assessed as GFP expression at 0.25 mM after 24 hrs by reporter gene assay; assay type: functional; summary of the method: as §4
# [13] = molecular target: T1, Transcriptional activator protein LuxR (Aliivibrio fischeri); experiment: Agonist activity at Vibrio fischeri LuxR-mediated quorum sensing expressed in Escherichia coli JB523 assessed as GFP expression at 0.5 mM after 24 hrs by reporter gene assay; assay type: functional; summary of the method: as §4
# Pseudomonas aeruginosa [14] = experiment: Agonist activity at Pseudomonas aeruginosa QSIS2 LasR-mediated quorum sensing co-expressing SacB1 assessed as luminescence at 0.1 mM after 24 hrs by reporter gene assay; assay type: functional
# Pseudomonas aeruginosa [15] = experiment: Agonist activity at Pseudomonas aeruginosa QSIS2 LasR-mediated quorum sensing co-expressing SacB1 assessed as luminescence at 0.25 mM after 24 hrs by reporter gene assay; assay type: functional
# Pseudomonas aeruginosa [16] = experiment: Agonist activity at Pseudomonas aeruginosa QSIS2 LasR-mediated quorum sensing co-expressing SacB1 assessed as luminescence at 0.5 mM after 24 hrs by reporter gene assay; assay type: functional
# Pseudomonas aeruginosa [17] = experiment: Agonist activity at Pseudomonas aeruginosa QSIS2 LasR-mediated quorum sensing co-expressing SacB1 assessed as luminescence after 24 hrs by reporter gene assay; assay type: functional
# Pseudomonas aeruginosa [18] = experiment: Antimicrobial activity against Pseudomonas aeruginosa PAO1 assessed as inhibition of biofilm formation at 1 mM after 24 hrs by crystal violet staining; assay type: functional; details: for inhibition at 1000 µM: PAO1, 24 h
# Summary of the method: (§5)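 Overnight MH cultures resuspended in 2× MH at OD590 0.1 and mixed 1:1 with compound or water. Adhesion 4 h at 37 °C without agitation, then washed with saline. Refilled with 2× MH plus compound and incubated 20 h at 37 °C. Methanol-fixed, crystal violet stained, eluted with 33% acetic acid, A590 read. Expressed as % of untreated biofilm; n ≥ 24.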
# Burkholderia cenocepacia [19] = experiment: Antimicrobial activity against Burkholderia cenocepacia LMG16656 assessed as inhibition of biofilm formation at 1 mM after 24 hrs by crystal violet staining; assay type: functional; details: LMG16656, 24 h; summary of the method: as §5
# Pseudomonas aeruginosa [20] = experiment: Antimicrobial activity against Pseudomonas aeruginosa PAO1 assessed as reduction of biofilm biomass at 1 mM incubated for 24 hrs post-biofilm growth by crystal violet staining; assay type: functional
# Summary of the method: (§6)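 Mature-biofilm treatment: biofilms grown 24 h at 37 °C without compound, rinsed with saline, then fresh medium containing compound added for a further 24 h at 37 °C. Biomass measured by crystal violet (methanol fixation, acetic acid elution, A590). Reported as % of control biofilm; twelve wells, ≥2 repeats.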
# Burkholderia cenocepacia [21] = experiment: Antimicrobial activity against Burkholderia cenocepacia LMG16656 assessed as reduction of biofilm biomass at 1 mM incubated for 24 hrs post-biofilm growth by crystal violet staining; assay type: functional, organism-based; summary of the method: as §6
# Pseudomonas aeruginosa [22] = experiment: Antimicrobial activity against Pseudomonas aeruginosa PAO1 assessed as reduction of cell viability at 1 mM incubated for 24 hrs post-biofilm growth by CTB staining; assay type: functional
# Summary of the method: (§7)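 Biofilms were grown 24 h at 37 °C in 2× MH (inoculum OD590 0.1) without compound. Wells were rinsed with saline, fresh medium with compound was added, and plates were held a further 24 h at 37 °C. Metabolically active cells were measured by CTB resazurin fluorescence after 60 min (ex 535/em 590) as % of control biofilm; n ≥ 24.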
# Burkholderia cenocepacia [23] = experiment: Antimicrobial activity against Burkholderia cenocepacia LMG16656 assessed as reduction of cell viability at 1 mM incubated for 24 hrs post-biofilm growth by CTB staining; assay type: functional, organism-based; summary of the method: as §7
# [24] = Cytotoxicity against human MRC5 cells after 3 days by resazurin reduction assay; assay type: cell-based
# Summary of the method: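 MRC-5 SV2 human lung fibroblasts in Earle's MEM with 5% FCSi, about 10^4 cells per well, exposed for 3 days at 37 °C and 5% CO2. Viability read by resazurin fluorescence (ex 550/em 590 nm) as % reduction versus untreated wells; CC50 derived.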
# Pseudomonas aeruginosa [25] = experiment: Antagonist activity at Pseudomonas aeruginosa QSIS2 LasR-mediated quorum sensing co-expressing SacB1 assessed as inhibition of 3-oxo-C12-HSL-induced luminescence at 1 mM […] by reporter gene assay; assay type: functional
# [26] = molecular target: T1, Transcriptional activator protein LuxR (Aliivibrio fischeri); experiment: Agonist activity at Vibrio fischeri LuxR-mediated quorum sensing expressed in Escherichia coli JB523 assessed as GFP expression at 1 mM after 24 hrs by reporter gene assay; assay type: functional; summary of the method: as §4
# Pseudomonas aeruginosa [27] = experiment: Agonist activity at Pseudomonas aeruginosa QSIS2 LasR-mediated quorum sensing coexpressing SacB1 assessed as […] by reporter gene assay; assay type: functional
# Pseudomonas aeruginosa [28] = experiment: Antimicrobial activity against Pseudomonas aeruginosa PAO1 assessed as reduction of cell viability at 1 mM after 24 hrs by CTB staining; assay type: functional, organism-based
# Summary of the method: (§8)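 Overnight MH cultures were centrifuged, resuspended in 2× MH and set to OD590 0.1. Cells adhered 4 h at 37 °C, wells were washed with saline, then compound in 2× MH was added for 20 h at 37 °C. Viable cells were read by resazurin (CTB) fluorescence after 60 min (ex 535/em 590) as % of untreated biofilm; 12 wells, ≥2 repeats.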
# Burkholderia cenocepacia [29] = experiment: Antimicrobial activity against Burkholderia cenocepacia LMG16656 assessed as reduction of cell viability at 1 mM after 24 hrs by CTB staining; assay type: functional, organism-based; summary of the method: as §8
# [30] = molecular target: T2, Transcriptional activator protein LuxR (Aliivibrio fischeri, UniProt P12746); experiment: as §3; assay type: functional; summary of the method: as §1
# T2 sequence (P12746 whole entry): T1 sequence (whole entry)
structure (smiles),measurement,setting,value
CCCCCCCCCCCCc1cn(C2CCOC2=O)nn1 (stereo unspecified),inhibition,[1],34.4%
same,MIC,Escherichia coli,2.5 mM
same,MIC,Burkholderia cenocepacia [2],2500 µM
same,MIC,Pseudomonas aeruginosa [3],2500 µM
same,MIC,Pseudomonas aeruginosa [4],2500 µM
same,inhibition,[5],Dose-dependent effect
same,inhibition,[6],inactive
same,inhibition,[7],23.7%
same,inhibition,Pseudomonas aeruginosa [8],10.6%
same,inhibition,Pseudomonas aeruginosa [9],12.8%
same,inhibition,Pseudomonas aeruginosa [10],30.9%
same,Activity,[11],inactive
same,Activity,[12],inactive
same,Activity,[13],inactive
same,Activity,Pseudomonas aeruginosa [14],28.7%
same,Activity,Pseudomonas aeruginosa [15],32%
same,Activity,Pseudomonas aeruginosa [16],43.8%
same,Activity,Pseudomonas aeruginosa [17],Dose-dependent effect
same,inhibition at 1000 µM,Pseudomonas aeruginosa [18],46%
same,inhibition at 1000 µM,Burkholderia cenocepacia [19],70%
same,Activity,Pseudomonas aeruginosa [20],Active
same,Activity,Burkholderia cenocepacia [21],Active
same,Activity,Pseudomonas aeruginosa [22],Active
same,Activity,Burkholderia cenocepacia [23],Active
same,CC50 at 72 h,[24],670 µM
same,inhibition,Pseudomonas aeruginosa [25],36.5%
same,Activity,[26],inactive
same,Activity,Pseudomonas aeruginosa [27],45.5%
same,Activity,Pseudomonas aeruginosa [28],Active
same,Activity,Burkholderia cenocepacia [29],Active
CCCCCCCCc1cn(C2CCOC2=O)nn1 (stereo unspecified),inhibition,[1],71.6%
same,MIC,Escherichia coli,5 mM
same,MIC,Burkholderia cenocepacia [2],2500 µM
same,MIC,Pseudomonas aeruginosa [3],2500 µM
same,MIC,Pseudomonas aeruginosa [4],2500 µM
same,inhibition,[5],Dose-dependent effect
same,IC50,[30],308 µM
same,inhibition,[6],34.1%
same,inhibition,[7],59.8%
same,inhibition,Pseudomonas aeruginosa [8],inactive
same,inhibition,Pseudomonas aeruginosa [9],inactive
same,inhibition,Pseudomonas aeruginosa [10],inactive
same,Activity,[11],inactive
same,Activity,[12],inactive
same,Activity,[13],5.2%
same,Activity,Pseudomonas aeruginosa [14],inactive
same,Activity,Pseudomonas aeruginosa [15],inactive
same,Activity,Pseudomonas aeruginosa [16],19.4%
same,Activity,Pseudomonas aeruginosa [17],Dose-dependent effect
same,inhibition,Pseudomonas aeruginosa [18],inactive
same,inhibition at 1000 µM,Burkholderia cenocepacia [19],68%
same,Activity,Pseudomonas aeruginosa [20],38%
same,Activity,Burkholderia cenocepacia [21],Active
same,Activity,Pseudomonas aeruginosa [22],28%
same,Activity,Burkholderia cenocepacia [23],Active
same,CC50 at 72 h,[24],> 1000 µM
same,inhibition,Pseudomonas aeruginosa [25],inactive
same,Activity,[26],10.6%
same,Activity,Pseudomonas aeruginosa [27],29%
same,Activity,Pseudomonas aeruginosa [28],Active
same,Activity,Burkholderia cenocepacia [29],Active
O=C1OCCC1n1cc(CCc2ccccc2)nn1 (stereo unspecified),inhibition,[1],29.2%
same,MIC,Escherichia coli,10 mM
same,MIC,Burkholderia cenocepacia [2],5000 µM
same,MIC,Pseudomonas aeruginosa [3],2500 µM
same,MIC,Pseudomonas aeruginosa [4],5000 µM
same,inhibition,[5],Dose-dependent effect
same,inhibition,[6],inactive
same,inhibition,[7],25.7%
same,inhibition,Pseudomonas aeruginosa [8],15.8%
same,inhibition,Pseudomonas aeruginosa [9],25.3%
same,inhibition,Pseudomonas aeruginosa [10],35.2%
same,Activity,[11],inactive
same,Activity,[12],inactive
same,Activity,[13],inactive
same,Activity,Pseudomonas aeruginosa [14],39.1%
same,Activity,Pseudomonas aeruginosa [15],41.5%
same,Activity,Pseudomonas aeruginosa [16],67.2%
same,Activity,Pseudomonas aeruginosa [17],Dose-dependent effect
same,inhibition at 1000 µM,Pseudomonas aeruginosa [18],40%
same,inhibition at 1000 µM,Burkholderia cenocepacia [19],40%
same,Activity,Pseudomonas aeruginosa [20],36%
same,Activity,Burkholderia cenocepacia [21],Active
same,Activity,Pseudomonas aeruginosa [22],37%
same,Activity,Burkholderia cenocepacia [23],Active
same,CC50 at 72 h,[24],> 1000 µM
same,inhibition,Pseudomonas aeruginosa [25],43.2%
same,Activity,[26],inactive
same,Activity,Pseudomonas aeruginosa [27],81.4%
same,Activity,Pseudomonas aeruginosa [28],Active
same,Activity,Burkholderia cenocepacia [29],Active
